Measured values from ChEMBL document CHEMBL1151455, “Increased macrolide resistance of Mycoplasma pneumoniae in pediatric patients with community-acquired pneumonia” (2008).
In brackets after ≈: the same amount, converted by molar mass.

Columns and labels:
Format in all cases: functional
[1] = system: Mycoplasmoides pneumoniae; assay: Antimicrobial activity against macrolide-susceptible Mycoplasma pneumoniae isolated from pediatric patients with community-acquired pneumonia after 10 to 14 days by microdilution method
Outline: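 Pediatric CAP nasopharyngeal isolates, cultured in PPLO broth from real-time PCR-positive samples; strain M129 as control. Broth microdilution in PPLO broth: inoculum estimated at 10^5 CFU/ml added 1:10 to serially diluted antibiotic. Incubated aerobically at 37°C for 10–14 days, until the antibiotic-free growth control changed colour. MIC taken as lowest concentration preventing colour change; MIC50/MIC90 and range reported.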

[2] = system: Mycoplasmoides pneumoniae; assay: Antimicrobial activity against macrolide-resistant Mycoplasma pneumoniae harboring A2063G transition in domain V of 23S rRNA isolated from pediatric patients with community-acquired pneumonia after 10 to 14 days by microdilution method
Outline: (§1)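 Clinical isolates cultured from PCR-positive pediatric nasopharyngeal samples in PPLO broth; resistance mutation identified by full-length 23S rRNA gene sequencing. Broth microdilution in PPLO broth containing serially diluted antibiotics, inoculum estimated at 10^5 CFU/ml in culture. Incubated aerobically at 37°C for 10 to 14 days until the antibiotic-free control changed colour. MIC was the lowest concentration preventing the colour change. Strain M129 served as control.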

[3] = system: Mycoplasmoides pneumoniae; assay: Antimicrobial activity against macrolide-resistant Mycoplasma pneumoniae harboring A2064G transition in domain V of 23S rRNA isolated from pediatric patients with community-acquired pneumonia after 10 to 14 days by microdilution method; outline: as §1

SMILES	MIC50 [1]	MIC90 [1]	MIC50 [2]	MIC90 [2]	MIC50 [3]	MIC90 [3]	MIC [3]
C[C@H]1COc2c(N3CCN(C)CC3)c(F)cc3c(=O)c(C(=O)O)cn1c23.C[C@H]1COc2c(N3CCN(C)CC3)c(F)cc3c(=O)c(C(=O)O)cn1c23.O [LEVOFLOXACIN]	0.5 mg/L	1 mg/L	1 mg/L	1 mg/L	1 mg/L	1 mg/L	
CC[C@H]1OC(=O)[C@H](C)[C@@H](O[C@H]2C[C@@](C)(OC)[C@@H](O)[C@H](C)O2)[C@H](C)[C@@H](O[C@@H]2O[C@H](C)C[C@H](N(C)C)[C@H]2O)[C@](C)(O)C[C@@H](C)C(=O)[C@H](C)[C@@H](O)[C@]1(C)O [ERYTHROMYCIN]	0.0078 mg/L (≈ 0.0106 µM)	0.0156 mg/L (≈ 0.0213 µM)	64 mg/L (≈ 87.2 µM)	> 64 mg/L	> 64 mg/L	> 64 mg/L	≥ 64 mg/L
CC[C@H]1OC(=O)[C@H](C)C(=O)[C@H](C)[C@@H](O[C@@H]2O[C@H](C)C[C@H](N(C)C)[C@H]2O)[C@](C)(OC)C[C@@H](C)C(=O)[C@H](C)[C@H]2N(CCCCn3cnc(-c4cccnc4)c3)C(=O)O[C@]12C [TELITHROMYCIN]	0.00098 mg/L (≈ 0.00121 µM)	0.00195 mg/L (≈ 0.0024 µM)	32 mg/L (≈ 39.4 µM)	64 mg/L (≈ 78.8 µM)	4 mg/L (≈ 4.93 µM)	16 mg/L (≈ 19.7 µM)	
CO[C@@H]1[C@@H](O[C@@H]2O[C@H](C)[C@@H](O[C@H]3C[C@@](C)(O)[C@@H](OC(=O)CC(C)C)[C@H](C)O3)[C@H](N(C)C)[C@H]2O)[C@@H](CC=O)C[C@@H](C)[C@@H](O)/C=C/C=C/C[C@@H](C)OC(=O)C[C@H]1OC(C)=O [JOSAMYCIN]	0.0313 mg/L (≈ 0.0378 µM)	0.0625 mg/L (≈ 0.0755 µM)	8 mg/L (≈ 9.66 µM)	16 mg/L (≈ 19.3 µM)	64 mg/L (≈ 77.3 µM)	> 64 mg/L	
CC[C@H]1OC(=O)[C@H](C)[C@@H](O[C@H]2C[C@@](C)(OC)[C@@H](O)[C@H](C)O2)[C@H](C)[C@@H](O[C@@H]2O[C@H](C)C[C@H](N(C)C)[C@H]2O)[C@](C)(OC)C[C@@H](C)C(=O)[C@H](C)[C@@H](O)[C@]1(C)O [CLARITHROMYCIN]	0.0039 mg/L (≈ 0.00521 µM)	0.0078 mg/L (≈ 0.0104 µM)	64 mg/L (≈ 85.6 µM)	> 64 mg/L	64 mg/L (≈ 85.6 µM)	64 mg/L (≈ 85.6 µM)	
CCCC(=O)O[C@H]1[C@H](C)O[C@@H](O[C@H]2[C@H](N(C)C)[C@@H](O)[C@H](O[C@H]3[C@@H](CC=O)C[C@@H](C)[C@@H](O)/C=C/C=C/C[C@@H](C)OC(=O)C[C@@H](O)[C@@H]3OC)O[C@@H]2C)C[C@@]1(C)OC(=O)CC [ROKITAMYCIN]	0.0156 mg/L (≈ 0.0188 µM)	0.0156 mg/L (≈ 0.0188 µM)	0.125 mg/L (≈ 0.151 µM)	0.25 mg/L (≈ 0.302 µM)	16 mg/L (≈ 19.3 µM)	16 mg/L (≈ 19.3 µM)	
CN(C)c1ccc(O)c2c1C[C@H]1C[C@H]3[C@H](N(C)C)C(O)=C(C(N)=O)C(=O)[C@@]3(O)C(O)=C1C2=O [MINOCYCLINE]	0.5 mg/L (≈ 1.09 µM)	1 mg/L (≈ 2.19 µM)	0.5 mg/L (≈ 1.09 µM)	1 mg/L (≈ 2.19 µM)	0.5 mg/L (≈ 1.09 µM)	1 mg/L (≈ 2.19 µM)	
CC[C@H]1OC(=O)[C@H](C)[C@@H](O[C@H]2C[C@@](C)(OC)[C@@H](O)[C@H](C)O2)[C@H](C)[C@@H](O[C@@H]2O[C@H](C)C[C@H](N(C)C)[C@H]2O)[C@](C)(O)C[C@@H](C)CN(C)[C@H](C)[C@@H](O)[C@]1(C)O [AZITHROMYCIN]	0.00049 mg/L (≈ 0.000654 µM)	0.00098 mg/L (≈ 0.00131 µM)	32 mg/L (≈ 42.7 µM)	64 mg/L (≈ 85.4 µM)	32 mg/L (≈ 42.7 µM)	64 mg/L (≈ 85.4 µM)	
